Consider 1 molecule from ChEMBL document CHEMBL2216748 (J Med Chem, 2012).

Each structure is given as a SMILES string. The source made the active and inactive calls. No cut-off for these calls is given here.

In general, IC50 refers to the concentration needed to halve the response being measured.

Experiment [1] concerns the target T1, Ribosyldihydronicotinamide dehydrogenase [quinone] (Homo sapiens) (UniProt P16083).
T1 sequence (whole entry): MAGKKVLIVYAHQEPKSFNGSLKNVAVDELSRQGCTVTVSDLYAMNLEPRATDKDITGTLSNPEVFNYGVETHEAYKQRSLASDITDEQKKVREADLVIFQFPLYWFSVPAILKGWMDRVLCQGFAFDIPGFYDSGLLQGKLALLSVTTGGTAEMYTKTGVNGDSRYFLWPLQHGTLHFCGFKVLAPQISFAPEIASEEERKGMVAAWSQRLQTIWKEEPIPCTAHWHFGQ
Briefly: Displacement of (S)-N4-(3-(3-(2-((4-carbamimidoylphenylamino)methyl)-1-methyl-N-(pyridin-2-yl)-1H-benzo[d]imidazole-5-carboxamido)propanamido)propyl)-N1-(15-oxo-19-((3aS,4S,6aR)-2-oxohexahydro-1H-thieno[3,4-d]imidazol-4-yl)-4,7,10-trioxa-14-azanonadecyl)-2-(4-(3-(trifluoromethyl)-3H-diazirin-3-yl)benzamido)succinamide from NQO2 in human HepG2 cell lysate after 1 hr by capture compound based LC/MS analysis. Put shortly: (§1)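 Capture compound MS: 400 μg HepG2 or K562 lysate in capture buffer, precleared with streptavidin beads 30 min at 4 °C. Competition controls preincubated 30 min at 4 °C with free drug (10 μL of 1 mM). Capture compound (10 μL of 50 μM) equilibrated 1 h at 4 °C, UV-irradiated 10 min, streptavidin bead pulldown, on-bead trypsin digestion, nanoLC-MS/MS. Spectral counts compared capture vs competition (t test). HepG2 in quadruplicate, K562 in duplicate.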

The target in experiment [2] is Histamine N-methyltransferase (Homo sapiens) (UniProt P50135). The experiment in a line: Displacement of 3-(1-methyl-N-(pyridin-2-yl)-2-((4-(N-((S)-6,9,25-trioxo-29-((3aS,4S,6aR)-2-oxohexahydro-1H-thieno[3,4-d]imidazol-4-yl)-8-(4-(3-(trifluoromethyl)-3H-diazirin-3-yl)benzamido)-14,17,20-trioxa-5,10,24-triazanonacosyl)carbamimidoyl)phenylamino)methyl)-1H-benzo[d]imidazole-5-carboxamido)propanoic acid from HNMT in human HepG2 cell lysate after 1 hr by capture compound based LC/MS analysis. It counts as cell-free. Put shortly: as §1

Experiment [3] concerns the target Adenosine kinase (Homo sapiens) (UniProt P55263). The experiment in a line: Displacement of 3-(1-methyl-N-(pyridin-2-yl)-2-((4-(N-((S)-6,9,25-trioxo-29-((3aS,4S,6aR)-2-oxohexahydro-1H-thieno[3,4-d]imidazol-4-yl)-8-(4-(3-(trifluoromethyl)-3H-diazirin-3-yl)benzamido)-14,17,20-trioxa-5,10,24-triazanonacosyl)carbamimidoyl)phenylamino)methyl)-1H-benzo[d]imidazole-5-carboxamido)propanoic acid from ADK in human HepG2 cell lysate after 1 hr by capture compound based LC/MS analysis. It counts as cell-free. Put shortly:
as §1

The target in experiment [4] is T1, Ribosyldihydronicotinamide dehydrogenase [quinone] (Homo sapiens). The experiment in a line: Displacement of (S)-N4-(4-(3-(2-((4-carbamimidoylphenylamino)methyl)-1-methyl-N-(pyridin-2-yl)-1H-benzo[d]imidazole-5-carboxamido)propanamido)butyl)-N1-(15-oxo-19-((3aS,4S,6aR)-2-oxohexahydro-1H-thieno[3,4-d]imidazol-4-yl)-4,7,10-trioxa-14-azanonadecyl)-2-(4-(3-(trifluoromethyl)-3H-diazirin-3-yl)benzamido)succinamide from NQO2 in human HepG2 cell lysate at 100 uM after 1 hr by Western blot analysis. It counts as cell-free. The procedure, abridged: (§2)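 NQO2 capture from HepG2 or K562 lysate, or from pooled human liver microsomes, with capture compound (1 h, 4 °C) after 30 min competitor preincubation. UV cross-linked 10 min and streptavidin pulldown. Detection by Western blot: anti-NQO2 1:500, then HRP anti-rabbit secondary 1:1000.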
A general note: In western blotting, separated proteins are transferred to a membrane and probed.

The target is the same in experiment [5]. Briefly: Displacement of (S)-N4-(4-(3-(2-((4-carbamimidoylphenylamino)methyl)-1-methyl-N-(pyridin-2-yl)-1H-benzo[d]imidazole-5-carboxamido)propanamido)butyl)-N1-(15-oxo-19-((3aS,4S,6aR)-2-oxohexahydro-1H-thieno[3,4-d]imidazol-4-yl)-4,7,10-trioxa-14-azanonadecyl)-2-(4-(3-(trifluoromethyl)-3H-diazirin-3-yl)benzamido)succinamide from NQO2 in human liver microsomes after 1 hr by Western blot analysis. The conditions noted are these: Microsome. Put shortly:
as §2

Experiment [6] shares this target. Briefly: Displacement of 3-(1-methyl-N-(pyridin-2-yl)-2-((4-(N-((S)-6,9,25-trioxo-29-((3aS,4S,6aR)-2-oxohexahydro-1H-thieno[3,4-d]imidazol-4-yl)-8-(4-(3-(trifluoromethyl)-3H-diazirin-3-yl)benzamido)-14,17,20-trioxa-5,10,24-triazanonacosyl)carbamimidoyl)phenylamino)methyl)-1H-benzo[d]imidazole-5-carboxamido)propanoic acid from NQO2 in human liver microsomes after 1 hr by Western blot analysis. The conditions noted are these: Microsome. The procedure, abridged:
as §2
Background: Liver microsomes are vesicles of endoplasmic reticulum, rich in cytochrome P450 enzymes.

For experiment [7] the target is unchanged. Briefly: Displacement of (S)-N4-(4-(3-(2-((4-carbamimidoylphenylamino)methyl)-1-methyl-N-(pyridin-2-yl)-1H-benzo[d]imidazole-5-carboxamido)propanamido)butyl)-N1-(15-oxo-19-((3aS,4S,6aR)-2-oxohexahydro-1H-thieno[3,4-d]imidazol-4-yl)-4,7,10-trioxa-14-azanonadecyl)-2-(4-(3-(trifluoromethyl)-3H-diazirin-3-yl)benzamido)succinamide from human recombinant NQO2 after 1 hr by silver staining-based SDS PAGE analysis. The procedure, abridged:
(§3)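 Human recombinant NQO2 (1 μg) was preincubated 30 min at 4 °C with competitor, then capture compound was added at 5 μM final (competitors 100 μM final) and equilibrated 1 h at 4 °C. Samples were UV-irradiated 10 min, pulled down on streptavidin beads and resolved by silver-stained SDS-PAGE.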

For experiment [8] the target is unchanged. The experiment in a line: Displacement of 3-(1-methyl-N-(pyridin-2-yl)-2-((4-(N-((S)-6,9,25-trioxo-29-((3aS,4S,6aR)-2-oxohexahydro-1H-thieno[3,4-d]imidazol-4-yl)-8-(4-(3-(trifluoromethyl)-3H-diazirin-3-yl)benzamido)-14,17,20-trioxa-5,10,24-triazanonacosyl)carbamimidoyl)phenylamino)methyl)-1H-benzo[d]imidazole-5-carboxamido)propanoic acid from human recombinant NQO2 after 1 hr by silver staining-based SDS PAGE analysis. Put shortly:
as §3

The target is the same in experiment [9]. The experiment in a line: Displacement of (S)-N4-(2-(4-(4-(4-methyl-3-(4-(pyridin-3-yl)pyrimidin-2-ylamino)phenylcarbamoyl)benzyl)piperazin-1-yl)ethyl)-N1-(15-oxo-19-((3aS,4S,6aR)-2-oxohexahydro-1H-thieno[3,4-d]imidazol-4-yl)-4,7,10-trioxa-14-azanonadecyl)-2-(4-(3-(trifluoromethyl)-3H-diazirin-3-yl)benzamido)succinamide from human recombinant NQO2 after 1 hr by silver staining-based SDS PAGE analysis. Put shortly: as §3

Experiment [10] can be described thus: Inhibition of human alpha thrombin using Boc-Val-Pro-Arg-AMC as substrate after 2 hrs by fluorometric analysis. Put shortly: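 Human α-thrombin at 5.5 ng/mL final with Boc-Val-Pro-Arg-AMC (15 μM) in 50 mM Tris pH 7.5, 150 mM NaCl, 0.05% Tween 20. Compound tested as 16 two-fold dilutions in DMSO, 2.5 mM to 75 nM. Incubated 2 h at room temperature; fluorescence read at ex 355, em 460 nm for percent inhibition.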

Chain of Adenosine kinase (Homo sapiens) (P55263 2-362 limits assumed): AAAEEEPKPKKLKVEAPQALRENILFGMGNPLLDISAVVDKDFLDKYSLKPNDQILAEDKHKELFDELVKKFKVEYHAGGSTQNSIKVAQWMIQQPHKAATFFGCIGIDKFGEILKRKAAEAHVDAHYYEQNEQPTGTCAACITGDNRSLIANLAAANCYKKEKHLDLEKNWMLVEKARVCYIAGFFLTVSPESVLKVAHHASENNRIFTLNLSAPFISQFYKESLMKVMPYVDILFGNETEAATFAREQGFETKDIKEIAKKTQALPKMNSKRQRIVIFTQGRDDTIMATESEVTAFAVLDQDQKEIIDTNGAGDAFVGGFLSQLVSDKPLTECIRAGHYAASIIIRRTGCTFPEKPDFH
Chain of Histamine N-methyltransferase (Homo sapiens) (P50135 whole entry): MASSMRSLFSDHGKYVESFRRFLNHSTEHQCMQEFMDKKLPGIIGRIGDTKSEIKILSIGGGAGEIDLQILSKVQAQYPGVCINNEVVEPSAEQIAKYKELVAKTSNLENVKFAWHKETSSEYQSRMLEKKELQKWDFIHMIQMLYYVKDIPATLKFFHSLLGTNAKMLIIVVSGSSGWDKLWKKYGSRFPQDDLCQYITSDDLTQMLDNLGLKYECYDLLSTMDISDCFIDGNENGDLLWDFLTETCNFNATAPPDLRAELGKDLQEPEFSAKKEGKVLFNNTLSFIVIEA

For the molecule `Cn1c(CNc2ccc(C(=N)N)cc2)nc2cc(C(=O)N(CCC(=O)O)c3ccccn3)ccc21` [DABIGATRAN], the outcome in experiment [1], in experiment [2], in experiment [3], in experiment [4], in experiment [5] and in experiment [6] was Active. Also, the result in experiment [7], in experiment [8] and in experiment [9] was Active. The molecule also returned an IC50 in [10] of 13.8 nM.
